In publication PMC10896134 (Pharmaceutical Biology, 2024):

Experiments:
neuroblastoma cell lines = conditions: read-out: IC50 in neuroblastoma cell lines; ref Aggarwal et al. [2012]; cited from earlier work
[1] = test system: non-neuroblastoma cell lines; conditions: read-out: IC50 in non-neuroblastoma cell lines; ref Aggarwal et al. [2012]; cited from earlier work
MCF-7 = test: Antiproliferation assay; format: cell-based; conditions: Homo sapiens, MCF7, 24 h, read-out: IC50 = mean ± SD, MCF-7
How it was run: (§1)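 Cell lines were grown at 37 °C under 5% CO2 in their own media: A549 in DMEM/F12, H446 in RPMI 1640, and HeLa, MCF-7, L02 and BEAS-2B in high-glucose DMEM with L-glutamine, with 10% FBS and penicillin/streptomycin. Cells were seeded in 96-well plates and exposed to test compounds or reference agents at 37 °C for 24 h. CCK-8 was added for 2 h and absorbance read at 450 nm.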

Hela = test: Antiproliferation assay; format: cell-based; conditions: Homo sapiens, 24 h, read-out: IC50 = mean ± SD, Hela
How it was run: as §1

A549 = test: Antiproliferation assay; format: cell-based; conditions: Homo sapiens, A549, 24 h, read-out: IC50 = mean ± SD, A549
How it was run: as §1

H446 = test: Antiproliferation assay; format: cell-based; conditions: Homo sapiens, NCI-H446, 24 h, read-out: IC50 = mean ± SD, H446
How it was run: as §1

BEAS-2B = test: Antiproliferation assay; format: cell-based; conditions: Homo sapiens, 24 h, read-out: IC50 = mean ± SD, BEAS-2B
How it was run: as §1

L02 = test: Antiproliferation assay; format: cell-based; conditions: Homo sapiens, L02, 24 h, read-out: IC50 = mean ± SD, L02
How it was run: as §1

[2] = test system: interphase microtubules of A549 cells (tubulin); test: Confocal microscopy / western blot of tubulin depolymerization; format: cell-based, human; conditions: A549, 24 h; E5 0.5 and 1.0 µM, colchicine 1.0 µM, etoposide 1.0 µM
A549 cells [3] = test: Wound healing migration assay; format: cell-based, human; conditions: A549, 24 h; E5 0.5, 1.0 and 2.0 µM, etoposide 1.0 µM
How it was run: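 Scratch assay: A549 cells were grown to 85% confluence in 6-well plates, scratched with a pipette tip and washed with PBS. They were then incubated at 37 °C for 24 h with 0.1% DMSO, test compound (0.5, 1.0 or 2.0 µM) or reference agents (1.0 µM). Wounds were imaged at 0 and 24 h, and inhibition of migration was expressed relative to control.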

A549 xenografts = test: A549 xenograft tumour model in nude mice; format: in vivo, female BALB/c nude mice; conditions: 2 mg/kg i.p. once every two days, eight times
How it was run: (§2)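 Female BALB/c nude mice, 5 weeks old, acclimated 1 week, then given 5.0 × 10^6 A549 cells in 0.1 mL serum-free medium subcutaneously into the left axilla. Body weight and caliper tumour size (0.5 × length × width2) were taken every two days; tumours were excised and weighed at the end.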

A549 cells [4] = test: Cell-cycle analysis; format: cell-based, human; conditions: A549, 1.0 µM, 24 h, Figure 4C
How it was run: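 A549 cells (5.0 × 10^4/well) adhered overnight, then received 0.1% DMSO, test compound (0.1, 0.5 or 1.0 µM) or reference agent (1.0 µM) for 24 h; a time course used 0.5 µM for 12, 24 and 36 h. Cells were fixed in 70% ethanol at 4 °C for 24 h and stained with RNase A plus propidium iodide at 4 °C for 0.5 h in the dark. Flow cytometry gated G0/G1, S and G2/M by DNA content.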

A549 cells [5] = test: Mitochondrial membrane potential analysis; format: cell-based, human; conditions: A549, JC-1, 2.0 µM, 12 h; control 4.33%
A549 cells [6] = test: Transwell invasion assay; format: cell-based, human; conditions: A549, 24 h; better than PPT and etoposide at 1.0 µM
A549 cells [7] = test: Colony formation assay; format: cell-based, human; conditions: A549, versus control and PPT-treated cells
[8] = test system: PI3K/Akt pathway in A549 cells; test: Western blot of PI3K/Akt signalling pathway proteins; format: cell-based, human; conditions: A549, E5 0.1, 1.0 and 2.0 µM, 24 h
How it was run: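 A549 cells were treated 24 h with test compound (0.1, 0.5, 1.0 or 2.0 µM), LY294002 (1.0 µM) or a reference agent (1.0 µM). Lysates were heat-denatured in non-reducing sample buffer and quantified by Bradford assay. 20 µg protein ran on 10% SDS-PAGE, transferred to PVDF and probed for PI3K, pPI3K, Akt and pAkt with GAPDH as loading control. Detection was by ECL with densitometry.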

[9] = test system: Bax and Bcl-2 in A549 cells; test: Western blot of apoptosis-related proteins; format: cell-based, human
How it was run: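 Immunoblot of A549 lysates: heat-denatured in non-reducing sample buffer, Bradford-quantified, 20 µg protein on 10% SDS-PAGE, transferred to PVDF. Blots were probed for Bax and Bcl-2 with GAPDH as internal control, detected by ECL and quantified by densitometry. Data given as mean ± SD.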

[10] = Body weight of xenograft mice; format: in vivo, female BALB/c nude mice; conditions: E5 i.p., A549 xenograft mice, 15 days
How it was run: as §2

[11] = test system: non-small cell lung cancer (NSCLC) cell lines; conditions: at 2 mM; ref Chang and Szabo [2002]; cited from earlier work

Row | IC50 (MCF-7) | IC50 (Hela) | IC50 (A549) | IC50 (H446) | Compound | IC50 (BEAS-2B) | IC50 (L02) | tubulin depolymerization [2] | cell scratch healing (migration) (A549 cells [3]) | tumour growth, E5 and etoposide at the same dose (A549 xenografts) | further results
1 |  |  |  |  | COc1ccc(S(=O)(=O)Nc2cccnc2Nc2ccc(O)cc2)cc1 [ABT-751] |  |  |  |  |  | IC50 (neuroblastoma cell lines): ~1.5 µM; IC50 [1]: ~3.4 µM
2 | 10.9 ± 0.39 µM | 24.7 ± 0.79 µM | 9.32 ± 0.55 µM | 2.21 ± 0.42 µM | COc1cc([C@@H]2c3cc4c(cc3[C@@H](O[C@@H]3O[C@@H]5CO[C@@H](C)O[C@H]5[C@H](O)[C@H]3O)[C@H]3COC(=O)[C@H]23)OCO4)cc(OC)c1O [Etoposide, etoposide, reference compound] | 67.6 ± 2.25 µM | 13.5 ± 1.15 µM | did not show such an effect | strong inhibitory effect | specific inhibitory effect | 
3 | 2.91 ± 0.55 µM | 51.3 ± 1.42 µM | 0.35 ± 0.13 µM | 2.42 ± 0.3 µM | COc1cc([C@@H]2c3cc4c(cc3[C@H](OC(=O)CCCc3ccc(NS(=O)(=O)c5cccc(Br)c5)cc3)[C@H]3COC(=O)[C@H]23)OCO4)cc(OC)c1OC [Compound E5, (5R,5aR,8aR,9R)-8-oxo-9-(3,4,5-trimethoxyphenyl)-5,5a,6,8,8a,9-hexahydrofuro [3′,4′:6,7]naphtho[2,3-d][1,3]dioxol-5-yl4-(4-((3-bromophenyl)sulfonamido)phenyl)butanoate] | > 100 µM | > 100 µM | significant tubulin depolymerization | significantly slowed dose dependent | specific inhibitory effect | cells in G2/M phase (A549 cells [4]): 32.73%; cells in S phase (A549 cells [4]): 34.09%; cells with low ΔΨm (ratio of cells with low membrane potential) (A549 cells [5]): 24.7%; cell invasion (A549 cells [6]): effectively inhibited cell invasion; clone formation rate and clone size (A549 cells [7]): lower clone formation rate and a smaller clone size; expression of pPI3K and pAkt [8]: down-regulated dose-dependent; Bax expression [9]: increased; expression of the antiapoptotic protein Bcl-2 [9]: significantly decreased; body weight of the mice [10]: no significant changes
4 |  |  |  |  | O=C([O-])CCCc1ccccc1.[Na+] [sodium 4-phenylbutyrate] |  |  |  |  |  | growth of NSCLC cell lines [11]: impeding the growth
